Data taken from the EternaBench riboswitch data.

What was measured:
[1] = test system: MS2 coat protein; experiment: apparent Kd, MS2 coat protein; higher = weaker binding; RNA-MaP array; theophylline 2 mM where present
How it was run: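 Binding was read on Illumina sequencing-chip clusters where stalled E. coli RNA polymerase had transcribed each design. A titration of SNAP-549-labelled MS2 coat protein began at 0.7 or 1.5 nM and doubled to 3 µM, once without ligand and once with constant ligand, in 100 mM Tris-HCl pH 7.5, 80 mM KCl, 4 mM MgCl2, BSA, DTT, yeast tRNA and Tween-20. The apparent Kd is the median of filtered per-cluster binding-curve fits, based on green signal normalised to red-channel RNA signal and control-cluster median Fmax.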

[2] = test system: MS2 coat protein; experiment: apparent Kd, MS2 coat protein; higher = weaker binding; RNA-MaP array
How it was run: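 Designed RNAs were transcribed in place on an Illumina sequencing chip from sequenced DNA templates. At room temperature and with or without input ligand, they were incubated with fluorescently labeled MS2 coat protein from 1.5 nM to 3 μM, for 0.8–1.5 h at the lowest and 10–20 min at the highest concentrations. Apparent Kd is the median of the binding-curve fits made per cluster, with designs measured on fewer than 10 clusters excluded.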

[3] = designed as: ON switch for theophylline, no ligand
[4] = ligand present: theophylline, designed as: ON switch for theophylline
[5] = designed as: OFF switch for theophylline, no ligand
[6] = ligand present: theophylline, designed as: OFF switch for theophylline
[7] = designed as: OFF switch for flavin mononucleotide, no ligand
[8] = ligand present: flavin mononucleotide, designed as: OFF switch for flavin mononucleotide
[9] = designed as: ON switch for flavin mononucleotide, no ligand
[10] = ligand present: flavin mononucleotide, designed as: ON switch for flavin mononucleotide

Sequence	apparent Kd [1, 3]	apparent Kd [1, 4]	apparent Kd [1, 5]	apparent Kd [1, 6]	also measured
UGUAACAUGAGGAUCACCCAUGUGCACGAUACCAGCUUAUUGGUAGGCCCUUGGCAGCGUAUUCGGAAGAUGUAUAAUAUAUAUC	13.4 nM	13.3 nM			
AAAGGCGGGCAGGAUACCAGCGCUAACAUGAGGAUCACCCAUGUACAAAUAAUAACAUGGUGCCCUUGGCAGCCUGGGCGUCUGC	56 nM	285 nM			
AGCGAUAUGCAUGAUACCAGCUACAUGAGGAUCACCCAUGUGCGUCAGAAAUGACUGUGUAGCCCUUGGCAGCAUAAAGCAUGUA			45.1 nM	87.2 nM	
GGGAAUGAACGUGAUACCAGAGAUCCGGUCUCCGUCACUCUACAUGAGGAUCACCCAUGUCUCCCUUGGCAGCACCGUCAUCGGG			34.4 nM	61 nM	
CAAAACCUUACAGAUACCAGCACAUGAGGAUCACCCAUGUAUUGGACACUUCGCUCAUCGUGCCCUUGGCAGCUGUGGGACGAGG			78.7 nM	175 nM	
AGCGACAUGCAUGAUACCAGCUACAUGAGGAUCACCCAUGUACGUCAGUAAUGACUGUGUAGCCCUUGGCAGCAUAAAGCAUGUC			28.8 nM	56.7 nM	
AUAACAUGAGGAUCACCCAUGUAAGCAGAUACCAGCUAGGAAACUAGCCCUUGGCAGCUGCAUUCCUCAUGUAGGUAUCUGCUAA			15.8 nM	62.5 nM	
ACAUGAAGAACAGCGGUGGGCGCGCUCGAUACCAGUAUUUUAAACUACCCUUGGCAGCGACAUGAGGAUCACCCAUGUGAGAUGA			18.2 nM	35.7 nM	
ACGAACUGUAGUGAUACCAGACGUACAUGAGGAUCACCCAUGUUGUAAACAUGGUUAAUAGUCCCUUGGCAGCACAGUUAGUUCG			347 nM	531 nM	
AGCCCUGUACUAGAUACCAGCUACAUGAGGAUCACCCAUGUACGAUAAGACUGUCCAUGUAGCCCUUGGCAGCUGCUCGCAUGUA			30.6 nM	68.8 nM	
AACUGGGUUCGUGAUACCAGCUCACACAUGAGGAUCACCCAUGUAGUGGGUAAAAUGUGGAGCCCUUGGCAGCACUGUGACCACG			13.2 nM	60.7 nM	
AAACAUUGCUCAGAUACCAGACAUGAGGAUCACCCAUGUACCAAGGUAAAGAAAUAACGUGUCCCUUGGCAGCUGAGCAAUGAAA			10.2 nM	109 nM	
GAUAGUUGAAGGGAUACCAGCCUGGACAUGAGGAUCACCCAUGUAGCGUGUUUGAAACUGGGCCCUUGGCAGCCCAUAUUGUGUA	15.9 nM	14.6 nM			
AGAUAACAUGGUUUAAUAAGAUAAACUGAUACCAGUGUAUAUAAUCACCCUUGGCAGCAGCAACAUGAGGAUCACCCAUGUAAUA	17 nM	21.6 nM			
ACACAUGAGGAUCACCCAUGUUGCAUAGAUACCAGAUAACGUGAGAUCCCUUGGCAGCUAACUGCAUGAACUUGACAUGCAUCAU	42.4 nM	136 nM			
UCUUGAGUUUCGGAUACCAGUGUUGUCGAUACAUGAGGAUCACCCAUGUUAGAGGAUGUACACCCUUGGCAGCCGGCUGUGGCGG	20.7 nM	13 nM			
GGUGGGACUUGUGAUACCAGCCUAAUUCGAAUCGAAUUGCACAUGAGGAUCACCCAUGUCGGCCCUUGGCAGCAUGAGUAUUUAU	287 nM	20.4 nM			
ACAUGAGGAUCACCCAUGUGGCGUCUUGAUACCAGACCCGCACUAGUCCCUUGGCAGCAACUACGUGAGGGUCGCCCAUGUGUAG			35.9 nM	46.8 nM	
UGUAACAUGAGGAUCACCCAUGUAAGUGAUACCAGAUAAGUAGUAGUCCCUUGGCAGCAUAUUGGGCGAGUGUAUAGUCUAUACG	50.4 nM	61.1 nM			
UAUAUUGUGAUGGAUACCAGCAGAGAAAACGUUUAUCCUAACAUGAGGAUCACCCAUGUAUGCCCUUGGCAGCUGUUGUGGUAUA				44.4 nM	
AAGGUGAUCCCAGAUACCAGCCUAACAUGAGGAUCACCCAUGUUUGGGACGAAAGUCCCAGGCCCUUGGCAGCUGGGUUGCCAAG	225 nM	30.3 nM			
ACAUGAGGAUCACCCAUGUUCCUCGCCGAUACCAGUGAAGAAUUACGCCCUUGGCAGCGGAAAGAGUGUUUUGGAGAUGAGGUAC			72.6 nM	108 nM	
UAACAUGAGGAUCACCCAUGUAUAGUCGAUACCAGCUCUGUCUAGAGCCCUUGGCAGCGACACUGGUAUCCAUGGGUGUGGAUAC	108 nM	56.1 nM			
UCUUUCUAUUGUGAUACCAGACGUACAUGAGGAUCACCCAUGUUUCAUUCUUGUUUUAAAGUCCCUUGGCAGCACUAUUUGUUCG			16.3 nM	13.2 nM	
UGACAUUGCUGCGAUACCAGACAUGAGGAUCACCCAUGUACCAAGGUAACCGAAAGGCAUGUCCCUUGGCAGCGCAGCAAUGUCU			11.5 nM	197 nM	
AGAAUACAUGUUUUAAUACGGAAAACUGAUACCAGUGUAUCUAUUCACCCUUGGCAGCAGAGACAUGAGGAUCACCCAUGUAUUA	41.3 nM	28.6 nM			

Sequence	apparent Kd [1, 3]	apparent Kd [1, 4]	apparent Kd [1, 5]	apparent Kd [1, 6]	also measured
AGCCCUGUGCUAGAUACCAGCUACAUGAGGAUCACCCAUGUGCGUCAGAAAUGACUGUGUAGCCCUUGGCAGCUACUCGCAUGUA			14.5 nM	26 nM	
AUCGUACCUCAUGAUACCAGCAUGUGAUCAUAACAUGAGGAUCACCCAUGUAAUCAGUGAUGCCCUUGGCAGCGUAGUCGAUACA	136 nM	63 nM			
GGGAAAGAAUGUGAUACCAGAGAACCGGUCUCCAUCAAUAUACAUGAGGAUCACCCAUGUCUCCCUUGGCAGCACCAUCAUCAAA			23.1 nM	75.8 nM	
AGCGACAUGCGUGAUACCAGCUACAUGAGGAUCACCCAUGUACGUCAGUAAUGACUGUGUAGCCCUUGGCAGCAUAAUGCAUGUC			34.4 nM	67.2 nM	
GUCCUAGCGAUCGCUCGCUAGGACGCGGAUACCAGCGAGGUCCAUCGCCCUUGGCAGCCGAACAUGAGGAUCACCCAUGUCGGUA	9.59 nM	14.9 nM			
AUAUUACAUGUUAUUAUACGGUAUACUGAUACCAGUGUUUCUAUUCACCCUUGGCAGCAGCAACAUGAGGAUCACCCAUGUAUUA	16.7 nM	16.9 nM			
AUAAGUAAUGUUACGUGUUUAAUUGCAGAUACCAGACUAUACGUUGUCCCUUGGCAGCUGAAUUACAUGAGGAUCACCCAUGUUG			25.9 nM	25 nM	
GAUAGUUGAUGGGAUACCAGCGUGCACAUGAGGAUCACCCAUGUGGUUCGUGUACGACGGCGCCCUUGGCAGCCCAUAUUGUGUA	151 nM	18.9 nM			
AGUCUAUGAAGAGAUACCAGUGAGAGACAUAGACAUGAGGAUCACCCAUGUGACAUGAAGCACCCUUGGCAGCUCAACGAGCUCA	42.8 nM	16.1 nM			
UUCAAAGGGAACGGUGCUGGUGACAGAGAUACCAGCGCGGUAACGCGCCCUUGGCAGCUCAGAACAUGAGGAUCACCCAUGUAAU			13.6 nM	50.2 nM	
AUGUCGUUGAAUACAGCGGCAUGGUGUGAUACCAGAAUGAUCAAAUUCCCUUGGCAGCAUCACAUGAGGAUCACCCAUGUUAAGG	38.3 nM	52 nM			
UCCUCCUCCGCAAGGAGGAGGAGUUGCGAUACCAGCACGGAAACGUGCCCUUGGCAGCGCACAUGAGGAUCACCCAUGUCAUGUU			18 nM	24 nM	
AGAUCUUUCGAAAGAAGGAUCUUGUCUGAUACCAGAGACGAAAGUCUCCCUUGGCAGCAGUGCCAACAUGAGGAUCACCCAUGUA	20.1 nM	21.4 nM			
AGAGGUGCAACAGAUACCAGUCUACCGUACCUCAGAGAACAUGAGGAUCACCCAUGUAUAGACCCUUGGCAGCUGAUGUUAUUCA			22.3 nM	79 nM	
AGACAUGAGGAUCACCCAUGUAGUAUGGAUACCAGAUGUAGAUUAGUCCCUUGGCAGCUGUGGUGAAGUGAUGCAUUGCUCCUAG			23.4 nM	25.9 nM	
UGUAACAUGAGGAUCACCCAUGUGAGUGAUACCAGACUAGUAUUAGUCCCUUGGCAGCACGCUGGGCGAGUGUAUAGUCUAUGCG	85.9 nM	84.9 nM			
AGAUGACACAGUGGAUAGCAAGAUGCCGAUACCAGCUAGGAAACUAGCCCUUGGCAGCGGUACAUGAGGAUCACCCAUGUAUCCU			12.2 nM	58.7 nM	
AUAAAUAAAACCGAUACCAGCCUUAUACAUGAGGAUCACCCAUGUUAUGCUUCCUUUUUUGGCCCUUGGCAGCGGAAAUGGGUAA	83.3 nM	40.8 nM			
UGACAUUGCUCAGAUACCAGACAUGAGGAUCACCCAUGUACCAAGGUACGAAAAUAACAUGUCCCUUGGCAGCUGAGCAAUGUCU			13.6 nM	251 nM	
AGAUCCGGCGUGAGGAUAUAGCAAGCAACUAACGACUAGAAGGCACAUGAGGAUCACCCAUGUCUGUUACACUA					apparent Kd [2, 7]: 12.1 nM; apparent Kd [2, 8]: 36.7 nM
GGAAGCCGCUAGAAGGAAUAGCACGGGUGCUAAUUAGGAUAUAGUGUCCCAGCACAUGAGGAUCACCCAUGUAUAACACGAUCC					apparent Kd [2, 9]: 20.1 nM; apparent Kd [2, 10]: 16.9 nM
UAUAUGAAGGGAGGAUAUGACCGAGAGUAAAUGUCAGAAGGCCCGUUUCUUCACCAACGUCCGGUACAUGAGGAUCACCCAUGU					apparent Kd [2, 9]: 11.3 nM; apparent Kd [2, 10]: 8.86 nM
UCCACACGUCAGAAGGAUGUAUCUACAAUUUUCAUAGGAUAUGACCAUGGAGAUGAUUCCACAUGAGGAUCACCCAUGUCUGCU					apparent Kd [2, 7]: 288 nM; apparent Kd [2, 8]: 239 nM
AAUGAAUCCAAGAAGGAACACCAGGCGCACGUAAUCCAACAUGAGGAUCACCCAUGUAUAUUCUGUAAGGAUAUUGGAUUAAAG					apparent Kd [2, 7]: 7.45 nM; apparent Kd [2, 8]: 7.24 nM
CACGAUCGAGAAGAGUGCAACAUGAGGAUCACCCAUGUAUUCAGAAGGGCCACGACCUUAGUAGGGCAGGAUAUGAUACGAUAC					apparent Kd [2, 9]: 26.2 nM; apparent Kd [2, 10]: 19.9 nM
